Bioassay records as filed in PubChem BioAssay.
Ecoli WT expand: growth inhibitors of E. coli BW25113 wild type | OD600 absorbance | growth inhibition, % at 100 µM | hit rate 0.15% among 98,000;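 active = growth inhibition above about 50% at one test dose, limit read from the data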;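 also: growth measured after 20 h incubation at 37 °C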
tolC growth inh: growth inhibitors of E. coli BW25113 tolC mutant; OD615; growth inhibition, % at 10 µM (by protocol); hit rate 2.2% among 65,000; AID 573;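 active = growth inhibition at or above a cutoff equal to the mean over every tested compound plus 3 SD, cut at about 60% in these data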;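 also: growth measured after 20 h incubation at 37 °C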
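Test system: tolC-deleted E. coli BW25113; medium: LB with kanamycin 50 µg/mL; compound: single-point testing at 10 µM; incubation: 20 h compound exposure of bacteria at 37 °C; signal: OD at 615 nm; evaluation: growth inhibition in percent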
EphB4 ephrin blk: EphB4-ephrin-B2 interaction antagonism. EphB4 LBD / TNYL-RAW-Alexa532 peptide, fluorescence polarization. inhibition, % at 7 µM. P54760. hit rate 0.15% among 97,000. AID 720;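 active = inhibition above the screen-wide mean inhibition plus 3 SD, cut at about 15% in these data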;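 also: 0% = DMSO wells and 100% = excess unlabeled TNYL-RAW peptide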
Target sequence (P54760 whole entry, looked up, the tested form may be a part): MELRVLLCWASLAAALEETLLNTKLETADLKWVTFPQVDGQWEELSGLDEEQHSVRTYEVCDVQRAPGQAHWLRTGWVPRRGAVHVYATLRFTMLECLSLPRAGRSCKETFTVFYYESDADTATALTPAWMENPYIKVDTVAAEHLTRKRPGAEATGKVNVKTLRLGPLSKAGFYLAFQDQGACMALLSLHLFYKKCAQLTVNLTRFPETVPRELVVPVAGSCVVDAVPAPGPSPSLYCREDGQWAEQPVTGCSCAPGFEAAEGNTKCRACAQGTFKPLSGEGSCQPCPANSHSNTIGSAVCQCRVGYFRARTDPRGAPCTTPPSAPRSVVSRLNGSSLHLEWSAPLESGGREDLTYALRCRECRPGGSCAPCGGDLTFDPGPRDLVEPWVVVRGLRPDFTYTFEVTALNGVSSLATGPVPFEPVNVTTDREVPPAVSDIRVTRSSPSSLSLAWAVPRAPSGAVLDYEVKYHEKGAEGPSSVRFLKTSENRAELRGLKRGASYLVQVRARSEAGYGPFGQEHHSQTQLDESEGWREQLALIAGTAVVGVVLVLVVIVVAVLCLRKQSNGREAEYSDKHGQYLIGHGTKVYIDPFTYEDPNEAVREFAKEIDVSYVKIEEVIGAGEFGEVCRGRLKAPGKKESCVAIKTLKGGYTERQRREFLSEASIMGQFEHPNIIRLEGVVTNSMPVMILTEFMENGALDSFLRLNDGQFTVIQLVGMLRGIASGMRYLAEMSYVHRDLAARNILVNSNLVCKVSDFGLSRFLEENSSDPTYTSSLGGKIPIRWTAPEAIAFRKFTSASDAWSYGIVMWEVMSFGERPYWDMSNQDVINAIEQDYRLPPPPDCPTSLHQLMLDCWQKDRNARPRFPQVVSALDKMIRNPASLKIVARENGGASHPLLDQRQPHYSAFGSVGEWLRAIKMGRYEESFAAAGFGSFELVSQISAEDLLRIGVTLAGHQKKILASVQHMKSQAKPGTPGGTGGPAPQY
PostGolgi yeast: growth inhibition of a yeast mutant, post-Golgi transport screen | post-Golgi transport phenotypic cell assay | inhibition, % at 10 µM | hit rate 0.9% among 98,000 | AID 739;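 also: yeast cells grown in 1536-well plates; yeast grown about 18 h at 30C before absorbance read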
PostGolgi ctrl: growth of the yeast control strain, post-Golgi counter-screen; efflux-deficient yeast background strain, growth absorbance A615, 16 h; inhibition, % at 10 µM; hit rate 5% among 98,000; AID 738
An asterisk follows results filed as active; nt = no result shown. A selection: hits, their analogues and other compounds. The true share with any hit is near 6%. Rule as the data show it, unless noted: active = inhibition above about 30%; inactive = the rest.

SMILES	Ecoli WT expand	tolC growth inh	EphB4 ephrin blk	PostGolgi yeast	PostGolgi ctrl
CS(=O)(=O)N1CCN(c2ccccc2NC(=O)Cc2ccccc2)CC1	3	2	1	-3	10
O=C1C2C3C=CC(C3)C2C(=O)N1/N=C/c1cn(Cc2ccc(F)cc2)c2ccccc12 (centres undefined)	-6	nt	-10	-11	37*
Cc1cccc(/C=C2/SC(=O)N(Cc3ccccc3Cl)C2=O)n1	-7	nt	2	-2	39*
CCn1c(=O)c(C2=NS(=O)(=O)c3ccccc3N2)c(O)c2ccccc21	nt	13	nt	nt	nt
O=C1c2ccccc2C(=O)N1CCCc1nc(-c2cccnc2)no1	8	1	6	-11	-6
COc1ccc(OC)c(NC(=O)Cc2coc3ccc4ccccc4c23)c1	-6	nt	8	-1	35*
CCc1nc2oc3cc(OC)ccc3c(=O)c2c(=O)n1Cc1ccco1	-7	13	0	6	-1
Cc1ccc(-c2csc3ncnc(Sc4nnc(CN5CCCCCC5=O)o4)c23)cc1	5	61*	1	-5	20
COC(=O)C1=CN(CCCN2CCCC2=O)C=C(C(=O)OC)C1c1ccccc1C(F)(F)F	5	-2	-6	36*	3
CCOc1cc(C(=O)CSc2nnc(CNc3ccc(Cl)cc3)o2)ccc1NC(=O)CC	0	0	2	-7	-4
CC1CCCC(C)N1C(=O)CN1C(=O)C(C)(C)Oc2ccc(C(=O)NC3CCCCC3)cc21 (centres undefined)	0	84*	-3	2	-2
Cc1cc(C)c(S(=O)(=O)n2ccc3ccccc32)c(C)c1	-3	nt	0	1	1
COc1ccccc1N1CCN(S(=O)(=O)c2ccc(Cl)s2)CC1	-1	43	2	-7	0
C=C(C)COc1ccc(-c2[nH]ncc2-c2ccc(OC)c(OC)c2)c(O)c1	2	91*	-4	-12	29
O=C(Nc1cccc(Cl)c1)N1CCN2C(=O)c3ccccc3C12c1ccccc1 (centres undefined)	-5	nt	0	18	4
Cn1c(SCC(=O)n2c3c(c4ccccc42)CCCC3)nnc1-c1ccccc1	-18	nt	-9	0	34*
Cc1ccc2nc3c(cc2c1)CN(Cc1ccco1)C(=NCC1CCCO1)S3 (centres undefined)	-3	18	5	-1	43*
Cc1nn(-c2ccc(Cl)cc2)c2[nH]c(=O)c(CNCc3ccc4c(c3)OCO4)cc12	3	45	-2	11	11
O=C1OC(c2ccc(O)cc2)(c2ccc(O)cc2)c2ccccc21	nt	72*	nt	nt	nt
CCOC(=O)C1CCCN(Cc2ccc(OCC)cc2)C1 (centres undefined)	-2	nt	7	-4	-4
CCc1cc2c(=O)c(-c3nc4ccccc4[nH]3)coc2c(CN2CCCC(C)C2)c1O (centres undefined)	nt	9	nt	nt	nt
COc1ccc(Cl)cc1NC(=O)CSc1nnc(Cc2cccn2C)n1-c1ccc(F)cc1	-2	16	nt	4	32*
Cc1ccc(N2C(=O)[C@@H]3C(c4ccc(F)cc4)=NO[C@@H]3C2=O)cc1	1	-30	0	28	-3
CCCNC(=O)CC1Sc2ccccc2NC1=O (centres undefined)	8	-7	0	-6	39*
CCC(CO)n1c(SCc2cc(=O)oc3cc(C)ccc23)nc2ccccc2c1=O (centres undefined)	-6	nt	-3	41*	47*
SMILES	Ecoli WT expand	tolC growth inh	EphB4 ephrin blk	PostGolgi yeast	PostGolgi ctrl
CCn1c(CNc2ccccc2Cl)nnc1SCC(=O)OC1CCCCC1	-2	73*	-10	0	17
OC(COCc1ccccc1)CN1CCN(c2ccccc2)CC1 (centres undefined)	1	-14	-13	10	22
CCOc1ccccc1-c1nn2c(Cc3ccccc3)nnc2s1	-9	99*	nt	8	78*
Cc1cc(C)n(-c2nc3c(c(=O)[nH]c(=O)n3C)n2Cc2ccccc2)n1	5	1	0	-4	12
O=S(=O)(Nc1nc2ccccc2nc1NCc1ccco1)c1ccc(Cl)cc1	-5	96*	4	-8	38*
O=C(N/N=C/c1ccc(-c2cccc(C(F)(F)F)c2)o1)c1cccc(F)c1	-6	nt	-3	36*	37*
CN(Cc1ccccc1)C(=O)CN(c1ccc(F)cc1)S(=O)(=O)c1ccc2c(c1)OCCO2	nt	nt	5	nt	nt
Cc1ccccc1S(=O)(=O)Cc1ccc(C(=O)N2CCN(c3cccc(C)c3C)CC2)o1	-16	69*	nt	0	38*
Cc1c(N2C(=O)CSC23C(=O)Nc2ccccc23)c(=O)n(-c2ccccc2)n1C (centres undefined)	3	-5	1	-7	40*
Cc1nc2cc(-c3ccccc3)nn2c(C)c1CCC(=O)N1CCN(c2ccccc2)CC1	-4	nt	2	0	45*
COc1ccccc1C(CCN(Cc1cccs1)C(C)=O)c1ccco1 (centres undefined)	1	47	3	0	38*
O=S(=O)(c1cccc2cccnc12)N1CCN(c2ccccc2)CC1	1	nt	2	23	10
N#Cc1c2n(c(=S)n(-c3ccccn3)c1=O)CCCCC2	-6	5	-14	2	-2
Cc1ccc(Nc2nc(Nc3ccc(C)cc3)nc(SC3=NCCS3)n2)cc1	-23	nt	-4	-3	38*
c1ccc2c(N3CCCC3)nc(-c3ccncc3)nc2c1	-9	48	5	57*	61*
COc1ccc(OC)c(NC(=O)CSc2ncnc3c2cnn3-c2ccccc2Cl)c1	nt	nt	6	nt	nt
O=C(c1cccs1)N1CCc2c([nH]c3ccccc23)C1c1ccc(Cl)cc1 (centres undefined)	-3	nt	-6	1	30*
COc1ccccc1Nc1nc(N)nc(-c2cc3ccccc3o2)n1	0	-3	-3	-2	2
CCc1nnc(NC(=O)C2Cc3ccccc3CN2S(=O)(=O)c2ccc(C)cc2)s1 (centres undefined)	1	nt	7	5	41*
CC1CCN(C(=O)CCCOc2ccc(Cl)cc2)CC1	nt	nt	-2	nt	nt
CCCC(=O)c1c[nH]c(C(=O)NCc2ccco2)c1	4	nt	-3	-3	-4
Cc1ccc(Sc2cc(Cl)nc(N)n2)cc1	-1	nt	1	-8	10
CC(C)CC(NC(=O)c1ccc(Cl)cc1)C(=O)OCC(=O)c1ccc2c(c1)NC(=O)CO2 (centres undefined)	-3	nt	4	-14	32*
CC(C)[C@H](NC(=O)NC1CCCc2ccccc21)C(=O)O (some centres undefined)	2	-23	-4	-3	33*
Clc1cc(NCc2cccs2)ccc1N1CCOCC1	-1	13	5	-8	-2
SMILES	Ecoli WT expand	tolC growth inh	EphB4 ephrin blk	PostGolgi yeast	PostGolgi ctrl
CC1Cc2ccccc2N1c1ncnc2c1nnn2Cc1ccccc1 (centres undefined)	-3	51	7	10	42*
CCOC(=O)C1CCCN(C(=O)c2cc(Cl)ccc2Cl)C1 (centres undefined)	-5	-3	-1	-3	22
Cc1ccc(Cn2nnc3c(=O)[nH]c(C4CCN(C(=O)c5cccs5)CC4)nc32)cc1	1	14	-5	0	2
CCCc1cc(=O)[nH]c(SCc2ccccc2Cl)n1	5	nt	0	4	45*
Cn1c2c(c(=O)n(C)c1=O)C(NS(=O)(=O)c1ccc(Cl)cc1)(C(F)(F)F)C(=O)N2 (centres undefined)	5	nt	1	8	4
O=C(Cn1ncc2c(=O)oc3ccccc3c21)N1CCN(C(=O)c2ccco2)CC1	-4	-16	4	3	19
O=C1C=C(Nc2ccc(Cl)cc2)CC(c2ccco2)C1 (centres undefined)	nt	nt	-5	nt	nt
